High-throughput results from PubChem BioAssay.
IDH1 R132H inh = blocks human IDH1 R132H reductase activity | AID 624101 | inhibition, % at 10 µM | diaphorase/resazurin fluorescence, 60 min | 70,000 compounds, 0.18% hits | O75874; in the data active = inhibition above about 34%; inconclusive = no clear call, values can overlap the other calls; inactive = below about 11%;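 also: 0% = DMSO and 100% = no enzyme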
GASC1 inh = inhibitors of human demethylase GASC-1 KDM4C; inhibition, % at 12.5 µM; Q9H3R0; 96,000 compounds, 0.15% hits; GST-KDM4C 2-372, H3K9me3 peptide, LANCE TR-FRET;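 active = mean replicate inhibition above about 25%, with at least 55% of replicates also reaching it, limit read from the data, passing the limit was not always enough; inconclusive = only one of those two conditions met; inactive = neither condition met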
Target sequence (Q9H3R0 2-372 limits assumed): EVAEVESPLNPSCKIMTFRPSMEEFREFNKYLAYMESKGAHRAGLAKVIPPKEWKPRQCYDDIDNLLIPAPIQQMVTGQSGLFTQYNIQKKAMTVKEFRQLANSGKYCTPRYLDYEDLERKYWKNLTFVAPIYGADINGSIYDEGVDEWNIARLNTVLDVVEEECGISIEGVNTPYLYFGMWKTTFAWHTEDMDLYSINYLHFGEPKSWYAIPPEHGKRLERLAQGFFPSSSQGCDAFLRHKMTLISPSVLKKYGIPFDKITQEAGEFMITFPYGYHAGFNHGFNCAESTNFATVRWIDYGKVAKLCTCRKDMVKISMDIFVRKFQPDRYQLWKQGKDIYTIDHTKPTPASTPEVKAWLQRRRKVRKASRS
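Compound: one test concentration per compound; Material: GST-GASC-1 enzyme fragment 2-372; Amount: GASC-1 enzyme at 10 nM final in reaction; Also added: H3K9me3 peptide substrate, Fe(II), 2-oxoglutarate; Technique: LANCE TR-FRET; Times: 30 min demethylation and 1 h detection at room temperature.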
T cruzi growth-1 = blocks T. cruzi growth in NIH3T3 culture; 77,000 compounds, 5.9% hits; inhibition, % at 8.34 µM; T. cruzi beta-gal in NIH3T3, GalScreen luminescence, 90 h;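 active = mean inhibition above about 93%, with at least 55% of replicates each passing it, limit read from the data, passing the limit was not always enough; inconclusive = only one of those two conditions holds; inactive = neither condition holds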
T cruzi growth-2 = Trypanosoma cruzi proliferation inhibition | shares compounds with T cruzi growth-1 | T. cruzi beta-gal in NIH3T3, GalScreen luminescence, 90 h | inhibition, % at 8.35 µM | 5,600 compounds, 72% hits | AID 651739;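 active = mean replicate inhibition above about 95% and at least 55% of replicates individually reaching it, limit read from the data; inconclusive = only one of the two criteria is met; inactive = neither criterion is met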
T cruzi growth-3 = blocks T. cruzi growth in NIH3T3 host cells | 5,600 compounds, 21% hits | T. cruzi beta-gal in NIH3T3, GalScreen luminescence, 90 h | AID 651740 | inhibition, % at 2.09 µM | shares compounds with T cruzi growth-1;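 active = mean inhibition above about 95%, with at least 55% of replicates also reaching it, limit read from the data; inconclusive = meets just one of the two conditions; inactive = meets neither condition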;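 also: plate controls were neutral control median for no effect and positive control median for full effect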
3T3 cytotox = kills mouse NIH/3T3 fibroblasts; shares compounds with T cruzi growth-1; NIH/3T3 viability, CellTiter-Glo ATP luminescence, 90 h; cytotoxicity (signal decrease), % at 8.35 µM; 5,600 compounds, 14% hits; AID 651742;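 active = mean signal decrease across replicates above about 35% based on untreated-well scatter, with enough replicates individually passing, limit read from the data; inconclusive = no rule stated though some were filed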;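 also: 0% = median of neutral control wells and 100% = median of positive control wells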
3T3 cytotox 2 = cytotoxicity in mouse NIH/3T3 fibroblasts. shares compounds with T cruzi growth-1. NIH/3T3 viability, CellTiter-Glo ATP luminescence, 90 h. inhibition, % at 24.9 µM. 5,600 compounds, 56% hits. AID 651744;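 active = mean loss of cell viability signal at or above a set limit, and enough replicates individually reaching it; inconclusive = meets only the mean limit or only the replicate share; inactive = meets neither condition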;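 also: 0% = median of neutral control wells and 100% = median of positive control wells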
* marks the source's active call; other numbers are inactive results; ? = inconclusive; . = no result given. Shown is part of a subset that was picked to be rich in hits.

SMILES	IDH1 R132H inh	GASC1 inh	T cruzi growth-1	T cruzi growth-2	T cruzi growth-3	3T3 cytotox	3T3 cytotox 2
C[C@@H]1CCCCO[C@H](CN(C)C(=O)Nc2cccc3ccccc23)[C@@H](C)CN([C@H](C)CO)C(=O)c2cc(NS(=O)(=O)c3ccc(Cl)cc3)ccc2O1	-0.6	0.0	88.5	.	.	.	.
C[C@@H]1CN([C@H](C)CO)S(=O)(=O)c2ccc(C#CC3CCCC3)cc2O[C@H]1CN(C)Cc1cccnc1	.	2.3	97.1*	93.6	?	25.6	104.6*
C[C@H]1CN([C@@H](C)CO)S(=O)(=O)c2ccc(C3=CCCCC3)cc2O[C@H]1CN(C)Cc1ccncc1	.	4.1	113.6*	93.7	89.0	51.0*	65.9*
C[C@@H]1CN([C@H](C)CO)C(=O)c2cc(NS(=O)(=O)c3ccc(Cl)cc3)ccc2O[C@@H](C)CCCCO[C@@H]1CN(C)Cc1ccc(C(F)(F)F)cc1	2.8	-0.9	90.0	.	.	.	.
CN1CCN(Cc2c(O)ccc3c(=O)c(-c4ccc(Cl)cc4Cl)c(C(F)(F)F)oc23)CC1	1.2	.	.	.	.	.	.
Cc1cc(NC(=O)C(=O)NCc2cccnc2)ccc1Br	0.3	.	.	.	.	.	.
C[C@@H]1CCCCO[C@H](CN(C)S(=O)(=O)c2ccc(F)cc2)[C@@H](C)CN([C@@H](C)CO)C(=O)c2cc(NC(=O)C3CCCCC3)ccc2O1	2.6	-1.0	74.6	.	.	.	.
COC(=O)C[C@H]1CC[C@H]2[C@@H](COc3ccc(NC(=O)NCc4ccccc4)cc3C(=O)N2C)O1	.	-1.1	.	.	.	.	.
Cc1ccc(S(=O)(=O)N(C)C[C@H]2OCCCC[C@@H](C)Oc3ccc(NC(=O)Nc4ccccc4)cc3C(=O)N([C@@H](C)CO)C[C@@H]2C)cc1	.	-1.4	108.9*	108.8*	62.7	17.7	35.1*
COCC(=O)N(C)C[C@H]1Oc2cc(C#CC(C)(C)O)ccc2S(=O)(=O)N([C@H](C)CO)C[C@H]1C	-1.3	-0.2	.	.	.	.	.
CCc1cccc(C)c1NC(=O)CSc1nnc(-c2ccc(C)cc2)n1C	-0.2	.	.	.	.	.	.
C[C@@H]1CCCCO[C@@H](CN(C)S(=O)(=O)c2ccccc2)[C@@H](C)CN([C@H](C)CO)C(=O)c2cc(NS(=O)(=O)c3ccc(Cl)cc3)ccc2O1	.	-0.1	62.8	.	.	.	.
COc1cccc(-c2ccc3c(c2)O[C@@H](CN(C)C(=O)C2CCC2)[C@H](C)CN([C@@H](C)CO)S3(=O)=O)c1	-0.5	2.5	109.9*	97.4*	?	26.4	27.0*
O=C(C1CCC1)N1CC[C@@H]2[C@@H](CO)Nc3ccc(C#Cc4ccc(F)cc4)cc3[C@@H]21	.	-2.3	.	.	.	.	.
O=C(Nc1ccc(Cl)cc1)N[C@H]1CC[C@@H](CCn2cc(-c3ccccc3F)nn2)O[C@@H]1CO	0.2	-0.6	55.7	.	.	.	.
CN(C)c1ccc2c(c1)[C@@H]1C[C@@H](CC(=O)NCc3ccc(-c4ccccc4)cc3)O[C@@H](CO)[C@@H]1O2	.	0.3	.	.	.	.	.
CC(C)CC#Cc1ccc2c(c1)O[C@H](CN(C)Cc1ccccc1)[C@H](C)CN([C@H](C)CO)S2(=O)=O	-0.1	0.6	104.0*	87.4	108.8*	16.2	105.1*
C[C@@H]1CN([C@@H](C)CO)S(=O)(=O)c2ccc(C3=CCCCC3)cc2O[C@@H]1CN(C)C(=O)c1ccccc1	.	0.5	107.7*	84.4	93.4	27.5	70.2*
COc1cccc(S(=O)(=O)N2CC[C@H]3[C@H](CO)Nc4ccc(C#Cc5cccnc5)cc4[C@H]32)c1	.	1.5	.	.	.	.	.
C[C@H](CO)N1C[C@H](C)[C@H](CN(C)C)Oc2cc(-c3ccccc3F)ccc2S1(=O)=O	-2.0	7.3	?	19.4	8.7	5.8	50.3*
COc1ccc(-c2ccc([C@H]3[C@@H](CO)N4CCCCN(CC5CCOCC5)C[C@@H]34)cc2)cc1	.	-0.5	98.8*	?	26.6	?	77.9*
COc1cccc(NC(=O)N(C)C[C@H]2Oc3cc(C#Cc4ccc(F)cc4)ccc3S(=O)(=O)N([C@H](C)CO)C[C@@H]2C)c1	.	-2.1	94.4*	102.1*	80.6	-10.3	5.1
